The source made the active and inactive calls.
Legend:
Assay type in all cases: functional, cell-based
SF-295 = assay: Cytotoxicity against human SF295 cells at 5 ug/ml after 72 hrs by MTT assay
Method in brief: (§1)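 Cells kept in log-phase growth in RPMI-1640 with 2 mM glutamine, 10% fetal calf serum, streptomycin and 100 U/ml penicillin at 37 °C, 5% CO₂. Single concentration of 5 µg/ml applied for 72 h. Growth read by MTT, reported as percent growth inhibition relative to untreated cells. Data from three to four experiments.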

HCT-8 = assay: Cytotoxicity against human HCT8 cells at 5 ug/ml after 72 hrs by MTT assay; method in brief: as §1
MDA-MB-435 = assay: Cytotoxicity against human MDA-MB-435 cells at 5 ug/ml after 72 hrs by MTT assay; method in brief: as §1
HL-60 = assay: Cytotoxicity against human HL60 cells at 5 ug/ml after 72 hrs by MTT assay; method in brief: as §1

Measured: Activity

CCCCCCCCC(N)C(=O)OC (stereo not drawn)
active: all assays above

CCCCCCCCCCC(N)C(=O)OC (stereo not drawn)
active: all assays above

Source: ChEMBL document CHEMBL1275359, “Pro-apoptotic activity of lipidic α-amino acids isolated from Protopalythoa variabilis” (Bioorg Med Chem, 2010)
